Hsp70 act: Hsp70 transcriptional activators, primary screen, cell-based, HeLa, Hsp70 promoter luciferase, luminescence, 10 µM; AID 1203, 2008; HeLa Hsp70 promoter luciferase reporter; scaled: vehicle 0, proteasome-inhibitor control 100%; activation, % at 10 µM; hit rate 0.04% among 200,000;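 active = activation above the mean across all tested compounds plus 3 SD, cutoff set per campaign, cut at about 5.5% in these data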;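 also: 100% = MG132 at 30 µM as the positive control and 0% = DMSO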
HIF act: HIF pathway transcriptional activators, primary screen, cell-based, U2OS HRE-luciferase, luminescence; U2OS HRE-luciferase reporter; normalized: DMSO 0%, desferrioxamine 100%; activation, % at 7.5 µM (by protocol); hit rate 0.32% among 300,000; AID 1910, 2009;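 active = mean activation of at least 10% of the iron chelator positive control signal, with at least half of replicates also reaching 10%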
FXN GAA850 act: FXN promoter activators, primary screen, cell-based, luciferase luminescence, HEK293 lucGAA850; activation, % at 6 µM; HEK293 lucGAA850 FXN promoter luciferase reporter, 24 h; percent of 10 µM SAHA response; AID 540364, 2011; hit rate 0.56% among 360,000;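 active = activation above the average of all compounds screened plus 3 SD, cutoff fixed separately per campaign, cut at about 7.5% in these data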;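 also: 0% = DMSO wells and 100% = 10 µM SAHA wells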
Rad51 HR inh: human RAD51 strand exchange inhibitors, primary screen, biochemical, fluorescence; AID 1385, 2008; hit rate 0.085% among 200,000; hRad51 DNA strand exchange, fluorescence dequenching; DNA repair protein RAD51 homolog 1 (Homo sapiens), Q06609; inhibition, % at 10 µM;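 active = inhibition above 40% at the single screening dose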;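 also: 0% = DMSO control wells and 100% = blanks with heterologous ssDNA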
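System: human Rad51 nucleoprotein filaments preassembled on unlabelled ssDNA. Reagent: labelled 47-mer dsDNA for strand exchange. Schedule: 30-min compound preincubation and 15-min exchange, both room temperature. Measured by: FRET fluorescence dequenching, excitation 485 nm, emission 520 nm. Read-out: Fluorescence-based percent inhibition, control- and blank-normalised. Benchmarks: plate controls and plate blanks.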
TAG inh: inhibitors of triacylglycerol accumulation, primary screen, cell-based, uHTS, fluorescence, H9c2; H9c2 cells, Nile Red lipid (TAG) fluorescence; cells loaded with 200 µM oleic acid; inhibition, % at 12.5 µM; hit rate 0.66% among 230,000; AID 651582, 2012;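 active = pattern-corrected inhibition of lipid staining of at least 50% with the nuclear-stain viability signal not falling by more than 50%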;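 also: 0% = DMSO wells and 100% = triacsin C control wells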
ABHD5 PLIN5 PPI: ABHD5-PLIN5 interaction inhibitors, primary screen, cell lysate, split luciferase complementation, luminescence; Perilipin-5 (Homo sapiens) + 1-acylglycerol-3-phosphate O-acyltransferase ABHD5 (Homo …; Split G. princeps luciferase complementation, 4 h; inhibition, % at 4 µM; hit rate 0.78% among 360,000; AID 602281, 2012;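 active = inhibition above the mean inhibition across every tested compound plus 3 SD, cut at about 22% in these data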;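 also: 0% = DMSO only wells and the 100% control is not disclosed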
Target sequence (Q00G26 whole entry, looked up): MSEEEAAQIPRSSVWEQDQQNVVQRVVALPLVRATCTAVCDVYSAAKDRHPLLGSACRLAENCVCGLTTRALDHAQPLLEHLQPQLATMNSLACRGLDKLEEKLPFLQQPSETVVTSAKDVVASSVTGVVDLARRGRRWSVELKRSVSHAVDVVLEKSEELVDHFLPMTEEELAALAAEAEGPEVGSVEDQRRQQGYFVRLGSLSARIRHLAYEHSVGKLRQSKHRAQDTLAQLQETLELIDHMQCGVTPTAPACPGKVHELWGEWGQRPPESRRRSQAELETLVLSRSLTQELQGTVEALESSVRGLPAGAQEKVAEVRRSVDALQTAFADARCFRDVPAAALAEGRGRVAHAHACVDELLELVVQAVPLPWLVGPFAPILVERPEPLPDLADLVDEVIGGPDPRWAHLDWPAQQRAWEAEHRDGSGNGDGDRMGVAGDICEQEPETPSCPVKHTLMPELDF
Target sequence (Q8WTS1 whole entry, looked up): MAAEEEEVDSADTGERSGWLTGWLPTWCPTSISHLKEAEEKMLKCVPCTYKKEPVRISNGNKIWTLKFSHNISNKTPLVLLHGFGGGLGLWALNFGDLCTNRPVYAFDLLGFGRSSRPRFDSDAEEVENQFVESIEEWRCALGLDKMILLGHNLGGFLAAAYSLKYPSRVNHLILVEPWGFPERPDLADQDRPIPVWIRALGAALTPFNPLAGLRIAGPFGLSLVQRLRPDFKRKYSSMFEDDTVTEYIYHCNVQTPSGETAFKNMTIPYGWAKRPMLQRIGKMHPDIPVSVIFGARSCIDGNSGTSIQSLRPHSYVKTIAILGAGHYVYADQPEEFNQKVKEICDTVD
GAA30 FXN cntr: GAA30 FXN promoter activators, confirmation, counter-screen for GAA850 frataxin promoter activator project, cell-based, luminescence, HEK293, lucGAA30, triplicate. shares compounds with FXN GAA850 act. HEK293 lucGAA30 FXN promoter luciferase, 24 h; DMSO = 0%, 5 µM ipriflavone = 100%. activation, % at 6 µM. hit rate 66% among 1,900;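 active = mean activation above the mean of solvent-only control wells plus 3 SD, cut at about 22% in these data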;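 also: counterscreen of GAA850 promoter hits where activity marks nonselective or luminescence artifacts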
FXN GAA850 conf: FXN GAA850 promoter activators in reporter cells, confirmation, cell-based, luminescence, HEK293 lucGAA850, triplicate; shares compounds with FXN GAA850 act; HEK293 lucGAA850 FXN promoter luciferase reporter, 24 h; 100% = activation by SAHA; activation, % at 6 µM; hit rate 86% among 1,900; AID 588351, 2011;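 active = mean activation above a set limit taken from the primary screen, cut at about 8% in these data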;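 also: 0% = DMSO wells and 100% = 10 µM SAHA wells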
Numbers without * were called inactive; x = no result given. Shown are actives, neighbours in structure and some others; about 1.9% of the full set was active somewhere.

SMILES | Hsp70 act | HIF act | FXN GAA850 act | Rad51 HR inh | TAG inh | ABHD5 PLIN5 PPI | GAA30 FXN cntr | FXN GAA850 conf
O=C(O)Cn1c2ccccc2c2nc3ccccc3nc21 | x | x | 10* | x | 0 | -2 | 104* | 33*
CC(C)Cc1cc(-c2ccco2)c(C#N)c(N)n1 | 0 | -41 | 8.2* | -2 | 4 | 3 | 15 | 18*
COc1ccc(OC(F)(F)F)cc1CC1(C)C(=O)Nc2ccc(S(=O)(=O)NC3CCCCC3)cc21 (stereo unspecified) | x | x | 17* | x | 21 | -8 | 15 | 14*
Cc1ccc(O)c(NC(=O)CCC2CCCCC2)c1 | 1 | 3 | 8.3* | -4 | -15 | -2 | 91* | 35*
Cc1nn(Cc2ccccc2)c(C)c1NC(=O)CCCn1nc(C)c([N+](=O)[O-])c1C | 0 | -2 | 8.4* | 0 | x | 10 | 7 | 1
C=CCSc1nc2c(cnn2-c2ccccc2)c(=O)n1N | x | 0 | 0 | 0 | 5 | 0 | x | x
O=C1[C@H]2[C@@H](c3ccc(F)cc3)N3C(=O)N(c4cccc(F)c4)C(=O)[C@@]3(Cc3ccccc3)[C@H]2C(=O)N1C1CCCCC1 | x | 0 | 11* | x | 26 | -10 | 28* | 14*
Cc1cc(C(=O)Nc2nc(-c3ccccn3)cs2)ccc1[N+](=O)[O-] | 0 | 1 | -1 | 8 | -2 | -2 | x | x
COc1ccc(C(=O)N2CCOC2CNC(=O)C(=O)NCc2ccccc2)cc1 (stereo unspecified) | x | x | -1 | x | 8 | -1 | x | x
COc1ccc(NC(=O)COc2ccc(/C=N/n3c(C)nnc3C)cc2OC)cc1 | 0 | 0 | 8.0* | -3 | x | -9 | 37* | 12*
COC(=O)Nc1ccc(OCc2ccccc2)cc1 | 0 | 3 | 10.0* | 1 | x | 3 | 89* | 32*
O=C(Cc1ccccc1)Nc1ccc(NC(=O)c2ccco2)cc1 | x | 2 | 7.9* | x | x | -3 | 48* | 22*
CCOc1ccc2nc(SCC(=O)c3cccs3)sc2c1 | 0 | 4 | 8.6* | -4 | -99 | 3 | 102* | 29*
C[C@H](CO)N1C[C@H](C)[C@H](CN(C)C(=O)N[C@H](C)c2ccccc2)OCc2ccccc2-c2c(n(C)c3ccccc23)C1=O | x | x | 14* | x | 5 | 1 | -6 | 4
Cc1ccc(N=C2NC(=O)/C(=C\c3ccco3)S2)cc1 | 0 | 2 | 4 | x | 2 | 10 | x | x
Cc1oc(=O)c(NC(=O)c2ccccc2)cc1C(=O)c1ccccc1 | 0 | 6 | 8.2* | -24 | -22 | 23* | 100* | 29*
O=C(CC1SC(N2CCCCC2)=NC1=O)Nc1cccc(C(=O)NCc2ccc(F)cc2)c1 (stereo unspecified) | x | x | 2 | x | 1 | 6 | x | x
Cc1ccc(N2C(=O)N3[C@H](c4ccc(F)cc4)[C@@H]4C(=O)N(C5CCCCC5)C(=O)[C@@H]4[C@]3(Cc3ccccc3)C2=O)cc1 | x | 0 | 12* | x | 23 | -4 | 31* | 11*
CCc1nnc(NC(=O)C(NC(=O)c2ccccc2Cl)C(C)C)s1 (stereo unspecified) | 0 | 0 | 2 | 12 | -5 | -4 | x | x
COc1cccc(/C=C/c2ccc3cccc(O)c3n2)c1OC | x | 7 | 5 | x | x | 3 | x | x
O=C1CSc2ccc(C(=O)NCCC3=CCCCC3)cc2N1 | 0 | 2 | 7.8* | 0 | x | -2 | 76* | 24*
N#Cc1c(-c2ccco2)cc(-c2ccc(F)cc2)nc1N | 0 | 0 | 5 | -5 | -1 | -1 | x | x
COC(=O)CCC(=O)c1ccc(OC)c(Cl)c1 | x | -1 | x | x | x | x | x | x
Cc1cc(C)n2nc(-c3cccc(Br)c3)cc2n1 | x | 4 | 9.1* | x | 10 | 2 | 107* | 44*
CC(=O)Nc1ccc(/C=N/N2C(C)CCCC2C)cc1 (stereo unspecified) | 0 | 0 | 0 | 1 | -11 | -4 | x | x
SMILES | Hsp70 act | HIF act | FXN GAA850 act | Rad51 HR inh | TAG inh | ABHD5 PLIN5 PPI | GAA30 FXN cntr | FXN GAA850 conf
COc1cc(/C=N\n2cnnc2)ccc1OCC(=O)Nc1ccc(C)cc1 | 0 | -30 | 3 | 9 | -2 | -6 | x | x
Clc1ccc2oc(-c3ccccc3)cc(=NCCCN3CCOCC3)c2c1 | 0 | x | 9.4* | -2 | 6 | -1 | 51* | 22*
Cc1nn(Cc2ccc(Cl)cc2)c(C)c1NC(=O)CCCn1nc(C)c([N+](=O)[O-])c1C | 0 | -1 | 2 | 3 | x | 7 | x | x
CC1(Cc2ccccc2OC(F)(F)F)C(=O)Nc2ccc(S(=O)(=O)NC3CCCCC3)cc21 (stereo unspecified) | x | x | 6 | x | 5 | -7 | x | x
Cc1ccc(C(=O)NCCc2nnc3ccc(SCC(=O)N4CCCCC4)nn23)cc1 | x | 0 | 1 | x | 14 | -5 | x | x
CC1(Cc2ccc(F)cc2)C(=O)Nc2ccc(S(=O)(=O)NC3CCCCC3)cc21 (stereo unspecified) | x | x | 9.7* | x | -4 | -5 | 0 | 7
Cc1cc(/C=C2\NC(=S)N(C)C2=O)ccc1N1CCCC1 | 0 | 1 | 7.6* | x | -28 | -1 | 107* | 50*
COc1ccc(N2C(=O)N3[C@H](c4ccc(Cl)cc4)[C@@H]4C(=O)N(C5CCCCC5)C(=O)[C@@H]4[C@]3(Cc3ccc(Cl)cc3)C2=O)cc1 | x | 0 | 7.9* | x | 0 | -7 | 31* | 12*
COc1ccc(OC(F)(F)F)cc1CC1(C)C(=O)Nc2ccc(-c3ccsc3)cc21 (stereo unspecified) | x | x | 13* | x | -3 | -9 | 17 | 9.0*

Screening results as filed in PubChem BioAssay.
